Data on 2 compounds can be found in ChEMBL document CHEMBL2429850, “In vitro and in vivo effects of (-)-epigallocatechin 3-O-gallate on Leishmania amazonensis” (J Nat Prod, 2013).

Activity calls are given as the source filed them. No cut-off for these calls is given here.

As usually defined, the IC50 is the concentration needed to halve the response being measured.

The subject of data set [1] is Mus musculus. Put plainly: Toxicity in stationary-phase promastigotes of Leishmania amazonensis MHOM/BR/75/LTB0016 infected BALB/c mouse assessed as serum alanine aminotransferase level at 30 mg/kg, po administered 5 times per week. The class given is organism-based. Further details: dose 30 mg/kg, route oral. The conditions noted are these: in vivo. Put shortly: (§1)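 Infected BALB/c mice (2 × 10^6 promastigotes intradermally, ear) were dosed orally at 30 mg/kg/day in PBS, once daily, five times a week, to day 52. The PBS-treated group served as control. Serum was collected at euthanasia, and ALT, AST and creatinine were measured with colorimetric kits. n = 5.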

The test system of data set [2] is Mus musculus. Put plainly: Toxicity in stationary-phase promastigotes of Leishmania amazonensis MHOM/BR/75/LTB0016 infected BALB/c mouse assessed as serum aspartate aminotransferase level at 30 mg/kg, po administered 5 times per week. Further details: dose 30 mg/kg, route oral. The conditions noted are these: in vivo. The class given is organism-based. Put shortly: as §1

In data set [3] the test system is Mus musculus. Put plainly: Toxicity in stationary-phase promastigotes of Leishmania amazonensis MHOM/BR/75/LTB0016 infected BALB/c mouse assessed as serum creatinine level at 30 mg/kg, po administered 5 times per week. Type of data set: organism-based. Further details: dose 30 mg/kg, route oral. The conditions noted are these: in vivo. An outline of the steps: as §1

The subject of data set [4] is Leishmania amazonensis. Put plainly: Antileishmanial activity against stationary-phase promastigotes of Leishmania amazonensis MHOM/BR/75/LTB0016 infected in BALB/c mouse assessed as reduction of parasite burden at 30 mg/kg, po administered 5 times per week. Type of data set: functional, organism-based. Further details: dose 30 mg/kg. Put shortly:
(§2)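 BALB/c mice (five per group, specific pathogen-free) infected intradermally in the right ear with 2 × 106 L. amazonensis promastigotes. Compound diluted in PBS, given orally at 30 mg/kg/day once daily, five times a week, until day 52. Controls received oral sterile PBS. Meglumine antimoniate 30 mg/kg/day ip served as positive control. Lesions measured twice weekly by dial caliper. Parasite load from excised, weighed, minced ears by limiting dilution in Schneider's medium with 10% FCS; growth read after 7 days at 26 °C. n = 5 ears.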

The subject of data set [5] is Leishmania amazonensis. Put plainly: Antileishmanial activity against stationary-phase promastigotes of Leishmania amazonensis MHOM/BR/75/LTB0016 infected in BALB/c mouse assessed as reduction of lesion size at 30 mg/kg, po administered 5 times per week. Type of data set: functional, organism-based. Further details: dose 30 mg/kg. Put shortly: as §2
Data set [6] is described as follows: Selectivity index, ratio of IC50 for Swiss mouse peritoneal macrophages to IC50 for intracellular amastigotes of Leishmania amazonensis MHOM/BR/75/LTB0016. Put shortly:
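Ratio of the macrophage IC50 (AlamarBlue, 72 h) to the intracellular amastigote IC50 (infection index, 72 h).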

The nature of data set [7]: Cytotoxicity against Swiss mouse peritoneal macrophages after 72 hrs by Alamar blue assay. Type of data set: cell-based. To be noted: Peritoneal macrophage cell. Put shortly:
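Swiss mouse peritoneal macrophages (2 × 10^6 cells/mL) adhered 1 h at 37 °C, 5% CO2; nonadherent cells washed off. Exposed to compound (3 to 3000 μM) for 72 h, washed, then AlamarBlue (10% v/v) for 12 h at 37 °C. Absorbance read at 570 nm. IC50 by logarithmic regression. 0.1% Triton X-100 lysis as positive control; PBS vehicle control; three independent experiments.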
(Resazurin is reduced to fluorescent resorufin, in cell work by metabolically active cells.)

Data set [8] concerns Leishmania amazonensis. Put plainly: Antileishmanial activity against intracellular amastigotes of Leishmania amazonensis MHOM/BR/75/LTB0016 infected in Swiss mouse peritoneal macrophages assessed as growth inhibition at 12 uM after 72 hrs. To be noted: MHOM/BR/75/LTB0016, 72 h, read-out: GI. The class given is functional. An outline of the steps:
(§3)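 Peritoneal macrophages from Swiss mice (6−8 weeks), plated in RPMI at 2 × 10^6 cells/mL, infected with L. amazonensis promastigotes (MOI 3.0) for 3 h at 37 °C, 5% CO2; free parasites washed off. Infected cells incubated with compound (3, 6, and 12 μM) or PBS vehicle for 72 h. Light microscopy, ≥200 cells per coverslip in duplicate. Infection index = % infected macrophages × amastigotes/total macrophages. IC50 by logarithmic regression. Three independent experiments; pentamidine (12 μM) reference.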

For data set [9], the system named is Leishmania amazonensis. Put plainly: Antileishmanial activity against intracellular amastigotes of Leishmania amazonensis MHOM/BR/75/LTB0016 infected in Swiss mouse peritoneal macrophages assessed as inhibition of infection index after 72 hrs by light microscopic analysis. Type of data set: functional, organism-based. An outline of the steps:
as §3

Data set [10] can be described thus: Selectivity index, ratio of CC50 for Balb/c mouse peritoneal macrophages to IC50 for promastigotes of Leishmania amazonensis IFLA/BR/1967/PH-8. The class given is functional.

`O=C(O[C@@H]1Cc2c(O)cc(O)cc2O[C@@H]1c1cc(O)c(O)c(O)c1)c1cc(O)c(O)c(O)c1` [EPIGALOCATECHIN GALLATE]: the Activity entry in the data set on Mus musculus [1], in the data set with Mus musculus [2] and in the data set on Mus musculus [3] was “Non-toxic” throughout. Moreover, the result with Leishmania amazonensis [4] and with Leishmania amazonensis [5] was Active. Also, the “Ratio IC50” value in data set [6] stood at 129.4. Besides, the half-maximal inhibitory concentration (IC50) came to 436 µM in data set [7] and 1.6 µM in the data set with Leishmania amazonensis [9] (MHOM/BR/75/LTB0016, 72 h). Besides, in the data set with Leishmania amazonensis [8], the inhibition of growth at 12 µM turned out to be 83.6%. Further, the inhibition result with Leishmania amazonensis [9] was “Dose-dependent effect”.

For the compound `CCCCCCCCCCCCCCCCOP(=O)([O-])OCC[N+](C)(C)C` [MILTEFOSINE], in [10], the “Ratio CC50/IC50” value was found to be 28.9.
